Experimental data reported in ChEMBL document CHEMBL1154405, “An early response to environmental stress involves regulation of OmpX and OmpF, two enterobacterial outer membrane pore-forming proteins” (2007).
Active and inactive are the calls of the source. The rule behind the calls is not given here.

Key:
[1] = tested on: Escherichia coli; assay: Increase in ompX-lacZ expression in Escherichia coli JM109 assessed as increase in beta-galactosidase activity after 60 mins relative to control; type: functional, organism-based
Summary of the method: (§1)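 Strains electrotransformed with an ompX–lacZ fusion plasmid (pMD08): E. coli JM109, MC1061 ompX::Cm, AG100, CH164 (marA), E. aerogenes ATCC 15038. Grown in LB (with or without NaCl) to OD600 0.2 at 37°C. Treated with subinhibitory stresses (MIC-derived) or NaCl osmotic shock. Miller units read after 60 min; means of five independent experiments with SD.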

[2] = tested on: Klebsiella aerogenes; assay: Increase in ompX-lacZ expression in Enterobacter aerogenes ATCC 15038 assessed as increase in beta-galactosidase activity after 60 mins relative to control; type: functional, organism-based; summary of the method: as §1
[3] = tested on: Escherichia coli; assay: Increase in ompX-lacZ expression in Escherichia coli JM109 assessed as ompX upregulation after 60 mins relative to control; type: functional, organism-based; summary of the method: as §1
[4] = tested on: Klebsiella aerogenes; assay: Increase in ompX-lacZ expression in Enterobacter aerogenes ATCC 15038 assessed as ompX upregulation after 60 mins relative to control; type: functional, organism-based; summary of the method: as §1
[5] = tested on: Escherichia coli; assay: Increase in ompX-lacZ expression in Escherichia coli deltaompX mutant assessed as increase in beta-galactosidase activity after 60 mins relative to control; type: functional, organism-based; summary of the method: as §1
[6] = tested on: Escherichia coli; assay: Effect on ompF-lacZ fusion translation in ompX-negative Escherichia coli mutant assessed as percent decrease in Miller units of beta-galactosidase activity after 90 mins relative to control; type: functional; set-up: scale not given: the % may be the effect or the level left
Summary of the method: (§2)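 ompF promoter–lacZ fusions (pCeJa01, pCeJa02) carried in E. coli AG100 and its marA mutant CH164, and in MC1061 and MC1061 ompX::Cm. Cultures grown in LB (with or without NaCl) to OD600 0.2, then stress added at subinhibitory levels set per strain and promoter from MIC assays, 37°C. β-Galactosidase measured at time intervals (Miller method); percent decrease versus control, SD, Student t test.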

[7] = tested on: Escherichia coli; assay: Increase in ompX-lacZ expression in Escherichia coli deltaompX mutant assessed as ompX upregulation after 60 mins relative to control; type: functional
Summary of the method: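 E. coli ompX::Cm strain transformed by electroporation with pMD08 (ompX-lacZ fusion), grown in LB broth (with or without NaCl) to OD600 0.2. Stresses were then added at strain-specific subinhibitory concentrations derived from MICs; osmotic shock was given as NaCl. Cultures were incubated 60 min at 37°C with growth rate monitored. Miller-unit beta-galactosidase activity is the mean of five independent experiments with SD.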

[8] = tested on: Escherichia coli; assay: Effect on ompF-lacZ fusion translation in wild type Escherichia coli MC1061 assessed as percent decrease in Miller units of beta-galactosidase activity after 90 mins relative to control; type: functional; set-up: scale not given: the % may be the effect or the level left; summary of the method: as §2
[9] = tested on: Escherichia coli; assay: Effect on ompF-lacZ fusion translation in ompX-negative Escherichia coli mutant assessed as percent decrease in Miller units of beta-galactosidase activity after 120 mins relative to control; type: functional; set-up: scale not given: the % may be the effect or the level left; summary of the method: as §2
[10] = tested on: Escherichia coli; assay: Effect on ompF-lacZ fusion translation in wild type Escherichia coli MC1061 assessed as percent decrease in Miller units of beta-galactosidase activity after 120 mins relative to control; type: functional; set-up: scale not given: the % may be the effect or the level left; summary of the method: as §2
[11] = tested on: Escherichia coli; assay: Effect on ompF-lacZ fusion translation in wild type Escherichia coli MC1061 assessed as percent decrease in Miller units of beta-galactosidase activity after 60 mins relative to control; type: functional; set-up: scale not given: the % may be the effect or the level left
Summary of the method: (§3)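 E. coli strains carrying ompF-lacZ reporter constructs (pCeJa01/pCeJa02) were grown in LB broth, with or without NaCl, to early exponential phase (OD600 0.2). Stress compounds were then added at subinhibitory concentrations, set from MICs for each strain and promoter, and incubation continued at 37°C. Beta-galactosidase activity (Miller method) was read at time intervals. Percent decrease versus control was calculated, with Student t test and standard deviations.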

[12] = tested on: Escherichia coli; assay: Effect on ompF-lacZ fusion translation in wild type Escherichia coli AG100 assessed as percent decrease in Miller units of beta-galactosidase activity after 60 mins relative to control; type: functional; set-up: scale not given: the % may be the effect or the level left; summary of the method: as §2
[13] = tested on: Escherichia coli; assay: Effect on ompF-lacZ fusion translation in wild type Escherichia coli AG100 assessed as percent decrease in Miller units of beta-galactosidase activity after 90 mins relative to control; type: functional; set-up: scale not given: the % may be the effect or the level left; summary of the method: as §3
[14] = tested on: Escherichia coli; assay: Effect on ompF-lacZ fusion translation in wild type Escherichia coli AG100 assessed as percent decrease in Miller units of beta-galactosidase activity after 120 mins relative to control; type: functional; set-up: scale not given: the % may be the effect or the level left; summary of the method: as §2
[15] = tested on: Escherichia coli; assay: Increase in ompX-lacZ expression in marA-negative Escherichia coli CH164 mutant assessed as beta-galactosidase activity after 60 mins relative to control; type: functional; summary of the method: as §1
[16] = tested on: Escherichia coli; assay: Effect on ompF-lacZ fusion transcription in wild type Escherichia coli MC1061 assessed as percent decrease in Miller units of beta-galactosidase activity after 120 mins relative to control; type: functional; set-up: scale not given: the % may be the effect or the level left; summary of the method: as §2
[17] = tested on: Escherichia coli; assay: Effect on ompF-lacZ fusion transcription in wild type Escherichia coli MC1061 assessed as percent decrease in Miller units of beta-galactosidase activity after 90 mins relative to control; type: functional; set-up: scale not given: the % may be the effect or the level left; summary of the method: as §2
[18] = tested on: Escherichia coli; assay: Effect on ompF-lacZ fusion transcription in ompX-negative Escherichia coli mutant assessed as percent decrease in Miller units of beta-galactosidase activity after 90 mins relative to control; type: functional; set-up: scale not given: the % may be the effect or the level left; summary of the method: as §2
[19] = tested on: Escherichia coli; assay: Effect on ompF-lacZ fusion transcription in wild type Escherichia coli AG100 assessed as percent decrease in Miller units of beta-galactosidase activity after 60 mins relative to control; type: functional; set-up: scale not given: the % may be the effect or the level left; summary of the method: as §2
[20] = tested on: Escherichia coli; assay: Effect on ompF-lacZ fusion transcription in ompX-negative Escherichia coli mutant assessed as percent decrease in Miller units of beta-galactosidase activity after 120 mins relative to control; type: functional; set-up: scale not given: the % may be the effect or the level left; summary of the method: as §2
[21] = tested on: Escherichia coli; assay: Effect on ompF-lacZ fusion transcription in wild type Escherichia coli AG100 assessed as percent decrease in Miller units of beta-galactosidase activity after 120 mins relative to control; type: functional; set-up: scale not given: the % may be the effect or the level left; summary of the method: as §2
[22] = tested on: Escherichia coli; assay: Effect on ompF-lacZ fusion transcription in wild type Escherichia coli AG100 assessed as percent decrease in Miller units of beta-galactosidase activity after 90 mins relative to control; type: functional; set-up: scale not given: the % may be the effect or the level left; summary of the method: as §2
[23] = tested on: Escherichia coli; assay: Effect on ompF-lacZ fusion translation in marA-negative Escherichia coli CH164 mutant assessed as percent decrease in Miller units of beta-galactosidase activity after 60 mins relative to control; type: functional; set-up: scale not given: the % may be the effect or the level left; summary of the method: as §3
[24] = tested on: Escherichia coli; assay: Effect on ompF-lacZ fusion translation in marA-negative Escherichia coli CH164 mutant assessed as percent decrease in Miller units of beta-galactosidase activity after 120 mins relative to control; type: functional; set-up: scale not given: the % may be the effect or the level left; summary of the method: as §3
[25] = tested on: Escherichia coli; assay: Effect on ompF-lacZ fusion translation in marA-negative Escherichia coli CH164 mutant assessed as percent decrease in Miller units of beta-galactosidase activity after 90 mins relative to control; type: functional; set-up: scale not given: the % may be the effect or the level left; summary of the method: as §3
[26] = tested on: Escherichia coli; assay: Effect on ompF-lacZ fusion transcription in marA-negative Escherichia coli CH164 mutant assessed as percent decrease in Miller units of beta-galactosidase activity after 120 mins relative to control; type: functional; set-up: scale not given: the % may be the effect or the level left; summary of the method: as §3
[27] = tested on: Escherichia coli; assay: Effect on ompF-lacZ fusion translation in ompX-negative Escherichia coli mutant assessed as percent decrease in Miller units of beta-galactosidase activity after 60 mins relative to control; type: functional; set-up: scale not given: the % may be the effect or the level left; summary of the method: as §2
[28] = tested on: Escherichia coli; assay: Effect on ompF-lacZ fusion transcription in marA-negative Escherichia coli CH164 mutant assessed as percent decrease in Miller units of beta-galactosidase activity after 90 mins relative to control; type: functional; set-up: scale not given: the % may be the effect or the level left; summary of the method: as §2
[29] = tested on: Escherichia coli; assay: Effect on ompF-lacZ fusion transcription in ompX-negative Escherichia coli mutant assessed as percent decrease in Miller units of beta-galactosidase activity after 60 mins relative to control; type: functional; set-up: scale not given: the % may be the effect or the level left; summary of the method: as §2
[30] = tested on: Escherichia coli; assay: Effect on ompF-lacZ fusion transcription in marA-negative Escherichia coli CH164 mutant assessed as percent decrease in Miller units of beta-galactosidase activity after 60 mins relative to control; type: functional; set-up: scale not given: the % may be the effect or the level left; summary of the method: as §2
[31] = tested on: Klebsiella aerogenes; assay: Induction of ompX-lacZ expression in Enterobacter aerogenes ATCC 15038 assessed as total RNA content after 30 mins by RT-PCR; type: functional, organism-based
[32] = tested on: Escherichia coli; assay: Induction of ompX transcription in SoxS-positive Escherichia coli K12 relative to control; type: functional

## CCn1cc(C(=O)O)c(=O)c2ccc(C)nc21
[1]
  Activity: Active
[2]
  Activity: Active
[3]
  Activity: Active
[4]
  Activity: Active
[5]
  Activity: Active

## NCCc1ccccc1
[1]
  Activity: Active
[2]
  Activity: Active
[3]
  Activity: Active
[4]
  Activity: Active
[5]
  Activity: Active

## c1ccc(-c2ccccn2)nc1 [DIPYRIDYL]
[6]
  Activity: 19%
[7]
  Activity: 2
[1]
  Activity: Active
[8]
  Activity: 16.1%
[2]
  Activity: Active
[9]
  Activity: 28.6%
[10]
  Activity: 18.4%
[3]
  Activity: Active
[4]
  Activity: Active
[11]
  Activity: 7.4%
[12]
  Activity: 52%
[13]
  Activity: 53%
[14]
  Activity: 55%
[15]
  Activity: Active

## CCn1cc(C(=O)O)c(=O)c2cc(F)c(N3CCNCC3)cc21 [NORFLOXACIN]
[6]
  Activity: 21.7%
[16]
  Activity: 24%
[1]
  Activity: Active
[17]
  Activity: 14.9%
[18]
  Activity: 18.6%
[8]
  Activity: 27.1%
[2]
  Activity: Active
[9]
  Activity: 22%
[10]
  Activity: 27.5%
[3]
  Activity: Active
[4]
  Activity: Active
[12]
  Activity: 14.1%
[19]
  Activity: 13.2%
[20]
  Activity: 19.2%
[14]
  Activity: 16.6%
[15]
  Activity: 1.5
[5]
  Activity: Active
[21]
  Activity: 8.2%

## CO[C@@H]1[C@@H](OC(N)=O)[C@@H](O)[C@H](Oc2ccc3c(O)c(NC(=O)c4ccc(O)c(CC=C(C)C)c4)c(=O)oc3c2C)OC1(C)C [NOVOBIOCIN]
[6]
  Activity: 45.3%
[7]
  Activity: 2
[16]
  Activity: 36.5%
[22]
  Activity: 32.6%
[23]
  Activity: 23.6%
[1]
  Activity: Active
[17]
  Activity: 28.6%
[18]
  Activity: 25.3%
[24]
  Activity: 26.9%
[8]
  Activity: 38.4%
[25]
  Activity: 21.2%
[26]
  Activity: 24.5%
[2]
  Activity: Active
[9]
  Activity: 55.2%
[10]
  Activity: 50.9%
[3]
  Activity: Active
[27]
  Activity: 28.4%
[4]
  Activity: Active
[11]
  Activity: 21.3%
[28]
  Activity: 20%
[12]
  Activity: 48.5%
[13]
  Activity: 39.8%
[19]
  Activity: 25.5%
[20]
  Activity: 36%
[14]
  Activity: 46.8%
[15]
  Activity: Active
[29]
  Activity: 17%
[30]
  Activity: 9.5%
[21]
  Activity: 25.7%
[31]
  Activity: Active

## C[n+]1ccc(-c2cc[n+](C)cc2)cc1 [PARAQUAT]
[1]
  Activity: Active
[2]
  Activity: Active
[3]
  Activity: Active
[4]
  Activity: Active
[32]
  Activity: 1.2
[5]
  Activity: Active

## O=C(O)c1ccccc1O [SALICYLIC ACID]
[6]
  Activity: 40.9%
[7]
  Activity: 2
[16]
  Activity: 17.3%
[22]
  Activity: 25.7%
[1]
  Activity: Active
[17]
  Activity: 25%
[18]
  Activity: 26%
[8]
  Activity: 46.8%
[2]
  Activity: Active
[9]
  Activity: 43.7%
[10]
  Activity: 45.6%
[3]
  Activity: Active
[27]
  Activity: 35.3%
[4]
  Activity: Active
[11]
  Activity: 42.5%
[28]
  Activity: 15.5%
[12]
  Activity: 59%
[13]
  Activity: 51.8%
[19]
  Activity: 29.9%
[20]
  Activity: 14.8%
[14]
  Activity: 49%
[29]
  Activity: 21%
[30]
  Activity: 17.4%
[21]
  Activity: 15.8%
[31]
  Activity: Active
